The text below walks through data of ChEMBL document CHEMBL4000211, “Discovery of novel polycyclic spiro-fused carbocyclicoxindole-based anticancer agents” (Eur J Med Chem, 2017).

pIC50: −log10 of the molar value. Activity calls are given as the source filed them. No cut-off for these calls is given here.

One experiment has as its system A549. The experiment can be described thus: Antiproliferative activity against human A549 cells after 48 hrs by MTT assay. It counts as functional, cell-based. Conditions: A549, 48 h. The gist of the method: (§1)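 Cells seeded at 3×10³/well and grown 24 h, then exposed 48 h to six final concentrations, twofold steps down from 30. MTT (5 mg/mL) was added for 2–4 h at 37 °C. Supernatant was removed, formazan dissolved in DMSO, and OD read at 570 nm. Results are given as IC50, or as percent inhibition where IC50 exceeds the top concentration. At least three runs.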
A general note: Tetrazolium assays rely on reduction of a dye to a coloured formazan, in cell work by metabolically active cells.

The subject of experiment [1] is HCT-116. The experiment can be described thus: Induction of apoptosis in human HCT116 cells assessed as cell shrinkage at 7.5 to 12.5 uM after 24 hrs by inverted microscopic method. It counts as functional, cell-based. The gist of the method:
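HCT116 at 1×10⁵/well grown 24 h, then treated 24 h (0, 7.5, 10, 12.5). Cells rinsed in PBS and fixed in 75% ethanol. Morphology was examined by inverted microscopy, then cells were stained with Hoechst 33342 for fluorescence microscopy of nuclei.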

Experiment [2] has as its system HCT-116. Kind of experiment: Cell cycle arrest in human HCT116 cells assessed as accumulation at sub G1 phase at 7.5 uM after 24 hrs by propidium iodide staining-based flow cytometric method (reference value: 1.73%). Format: functional. Background: In flow cytometry, cells or beads pass a laser one at a time.
Experiment [3] relates to HCT-116. The experiment can be described thus: Induction of apoptosis in human HCT116 cells assessed as late apoptotic cells at 10 uM after 48 hrs by annexin V-FITC/propidium iodide staining-based flow cytometric method (reference value: 1.06%). It counts as functional.
The subject of experiment [4] is HCT-116. The experiment can be described thus: Induction of apoptosis in human HCT116 cells assessed as necrotic cells at 12.5 uM after 48 hrs by annexin V-FITC/propidium iodide staining-based flow cytometric method (reference value: 2.29%). It counts as functional. The gist of the method:
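HCT116 cells seeded at 1×10⁶ cells/mL in 6-well plates for 24 h, then exposed to 0, 7.5, 10 or 12.5 μM for a further 24 h or 48 h. Cells washed twice in PBS, then stained with Annexin V-FITC plus PI (100 μg/mL stock) in binding buffer (10 mM HEPES, pH 7.4, 2.5 mM CaCl₂) for 30 min at room temperature in the dark. Early and late apoptotic fractions gated by flow cytometry.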

The test system of another experiment is A2780S. The experiment can be described thus: Antiproliferative activity against human A2780S cells at 3.75 uM after 48 hrs by MTT assay relative to control. It counts as functional. In outline: as §1

Take `C[C@@H]1Oc2ccc3ccccc3c2[C@@H]2[C@@H]1C=C(C=O)[C@@H](C)[C@]21C(=O)Nc2ccccc21`: the pIC50 (usually the negative decadic logarithm of the IC50, by convention in mol/L) with A549 was 4.74. Further, the result in the experiment with HCT-116 [1] was Active. For the same compound, the Activity in the experiment on HCT-116 [2] amounted to 3.18%; in the experiment on HCT-116 [3] it was 8.18%; with HCT-116 [4], 5.28%. In addition, in the experiment with A2780S, the inhibition – broadly, how much of the control response was suppressed – at 3.75 µM lay in the range of 17.7 to 24.1%.
